Source: PubChem BioAssay
EBI2 antag – EBI2 receptor antagonists, beta-arrestin recruitment, primary screen, cell-based, luminescence, 7a,25-OHC stimulation, uHTS; 0.81% of 360,000 active; AID 651636, 2012; inhibition, % at 5 µM; 7a,25-OHC stimulated; G-protein coupled receptor 183 (Homo sapiens), P32249; in the data active = inhibition above about 38%;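 also: enzyme fragment complementation signal reports receptor beta-arrestin coupling in cells; 0% = agonist plus DMSO wells and 100% = wells without agonist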
Target sequence (P32249 whole entry, looked up, the tested form may be a part): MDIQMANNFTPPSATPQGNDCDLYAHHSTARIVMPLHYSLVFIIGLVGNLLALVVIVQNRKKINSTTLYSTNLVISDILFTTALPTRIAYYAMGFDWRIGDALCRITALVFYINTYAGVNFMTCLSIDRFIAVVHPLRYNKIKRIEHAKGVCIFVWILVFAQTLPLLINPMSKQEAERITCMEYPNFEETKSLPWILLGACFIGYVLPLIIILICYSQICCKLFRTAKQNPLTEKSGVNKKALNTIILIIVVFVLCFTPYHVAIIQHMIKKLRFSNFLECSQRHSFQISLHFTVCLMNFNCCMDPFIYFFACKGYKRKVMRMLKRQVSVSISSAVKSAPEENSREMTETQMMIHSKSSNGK
MC4R barr agon – MC4R agonists recruiting beta-arrestin, primary screen, cell-based, luminescence, agonist arm of biased-ligand search | U2OS MC4R beta-arrestin complementation; percent of melanotan II response, DMSO zero | AID 540308, 2011 | activation, % at 8.9 µM | 0.98% of 360,000 active;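 active = activation above a per-plate cutoff, the mean activation of sample wells on that plate plus 3 SD, cut at about 8% in these data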
Target sequence (P32245 whole entry, looked up): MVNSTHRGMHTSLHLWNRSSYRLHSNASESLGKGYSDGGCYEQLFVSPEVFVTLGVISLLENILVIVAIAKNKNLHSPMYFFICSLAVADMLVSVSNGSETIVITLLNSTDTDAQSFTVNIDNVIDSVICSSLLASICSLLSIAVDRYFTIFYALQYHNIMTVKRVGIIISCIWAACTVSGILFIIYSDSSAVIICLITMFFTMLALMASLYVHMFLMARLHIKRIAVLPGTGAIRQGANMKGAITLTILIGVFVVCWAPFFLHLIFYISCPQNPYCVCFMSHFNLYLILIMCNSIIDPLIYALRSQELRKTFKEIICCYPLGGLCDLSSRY
Myeloid diff 2 – induction of myeloid progenitor differentiation, primary screen, cell-based, flow cytometry, MLPCN library; 1% of 360,000 active; calls only at 10 µM; ER-HoxA9 myeloid progenitors, lysozyme-GFP differentiation; AID 624256, 2012;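 active = normalized GFP-positive differentiation at or above the plate's own cutoff, the solvent-only control mean plus 3 SD; inconclusive = no clear call, values can overlap the other calls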;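 also: cells exposed to compound for four days before flow analysis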
Granule exo inh – LAMP-1 surface exposure blockers, TALL-104 cells – cell-based, flow cytometry, MLPCN library, primary screen; TALL-104 LAMP-1 surface exposure; cells stimulated with thapsigargin and PMA; inhibition, % at 10 µM; 0.66% of 360,000 active;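 active = inhibition above about 55%, limit read from the data; inconclusive = no clear call, values can overlap the other calls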
MC4R antagonist – MC4R antagonists of cAMP signaling, primary screen, cell-based, TR-FRET, antagonist arm of biased-ligand search | Melanocortin receptor 4 (Homo sapiens), P32245 | MC4R-expressing cells, MTII-stimulated cAMP, LANCE TR-FRET | inhibition, % at 6.5 µM | 0.48% of 360,000 active | AID 540295, 2011;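 active = inhibition above its plate's cutoff, the mean of tested wells on that plate plus 3 SD, cut at about 29% in these data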;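 also: 0% = Melanotan II alone and 100% = Melanotan II plus saturating MCL0020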
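system = U2OS cells with stable human MC4R expression | also added = Melanotan II challenge after compound preincubation | dosing = one concentration, 6.5 µM nominal | incubation = compound 30 min, challenge 1 h, detection 1 h | measured by = TR-FRET with Eu-cAMP and labeled anti-cAMP, 671 nm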
cAMP nonselect – nonselective cAMP signaling inhibitors, parental cells, counter-screen for MC4R biased antagonist project, cell-based, TR-FRET, U2OS, forskolin, triplicate. inhibition, % at 6.5 µM. 26% of 1,600 active. LANCE TR-FRET. shares compounds with MC4R antagonist;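 active = mean inhibition over triplicates above the low-control well mean plus 3 SD, set per campaign, cut at about 13% in these data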;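 also: signal is single emission at 671 nm which falls as cellular cAMP rises; 0% = forskolin-stimulated wells and 100% = buffer without forskolin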
MC4R cAMP antag – MC4R cAMP antagonists, retest, confirmation, cell-based, TR-FRET; shares compounds with MC4R antagonist; inhibition, % at 6.5 µM; 27% of 1,600 active; MC4R-expressing cells, MTII-stimulated cAMP; AID 602195, 2012; in the data active = inhibition above about 29%;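 also: 0% = agonist stimulated wells alone and 100% = agonist stimulated wells plus saturating reference antagonist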
MC4R barr conf – MC4R beta-arrestin agonists, retest, confirmation, cell-based, luminescence, U2OS; 31% of 2,400 active; shares compounds with MC4R barr agon; activation, % at 8.9 µM; U2OS MC4R beta-arrestin recruitment; scaled DMSO 0%, Melanotan II 100%;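 active = mean activation across replicates above the hit cutoff set in the earlier primary screen, cut at about 8% in these data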
MOR DOR agonist – agonists of MOR-DOR heterodimerization, counter-screen for MC4R biased agonist project, cell-based, luminescence; shares compounds with MC4R barr agon; U2OS PathHunter beta-arrestin, beta-gal luminescence; percent of deltorphin B response, DMSO zero; activation, % at 9.2 µM; 5.8% of 2,400 active; AID 602194, 2012;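 active = mean activation across replicates exceeds the hit threshold derived in the earlier primary screen, cut at about 18% in these data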;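 also: 100% = deltorphin B at 0.9 µM final and 0% = DMSO alone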
EBI2 antag conf – EBI2 antagonist hit retest, beta-arrestin, confirmation, cell-based, single concentration, luminescence, 7a,25-OHC stimulation. shares compounds with EBI2 antag. 29% of 2,400 active. inhibition, % at 5 µM. 7a,25-OHC antagonism. AID 651997, 2013;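 active = inhibition of at least 50%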
EBI2 ag – EBI2 agonist activity of antagonist hits, confirmation, counter-screen for EBI2 antagonist project, cell-based, single concentration, agonist mode, luminescence | shares compounds with EBI2 antag | EBI2-expressing cells, 60 min; 0% vehicle, 100% 7α,25-dihydroxycholesterol control | activation, % at 5 µM | 2,400 tested, under 10 active;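 active = activation of at least 50%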
bGal cs – E. coli beta-galactosidase enzyme inhibition, confirmation, counter-screen for EBI2 antagonist project, biochemical, luminescence, single concentration; shares compounds with EBI2 antag; purified beta-galactosidase, luminescent Galacton Star, 15 min; inhibition, % at 5 µM; 1% of 2,400 active;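 active = replicate-average signal at least 3 plate SD below neutral wells, shown as high inhibition, flagging enzyme-inhibiting false positives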;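 also: 0% = DMSO wells with enzyme and 100% = wells lacking enzyme; higher means stronger loss of beta-gal luminescence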
Exocytosis CP01 – inhibitors of lytic granule exocytosis, confirmation, TALL-104 cells, flow cytometry, Cherry Pick01; inhibition, % at 10 µM; AID 651954, 2012; LAMP-1 externalization; stimulated with PMA plus thapsigargin; shares compounds with Granule exo inh; 11% of 1,500 active; in the data active = inhibition above about 60%;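 also: 0% = stimulated vehicle wells and 100% = unstimulated wells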
Active calls of the source: *; i = inactive; ? = inconclusive; . = not tested or not shown. In the library only some 3.7% were active in any assay of this set; here they are far more common.

SMILES	EBI2 antag	MC4R barr agon	Myeloid diff 2	Granule exo inh	MC4R antagonist	cAMP nonselect	MC4R cAMP antag	MC4R barr conf	MOR DOR agonist	others
COc1ccc(C(C)C)cc1-c1cncc(NC(C)=O)n1	0.1	-1.6	i	-6.7	4.1	.	.	.	.
N#CC1C(=N)Cc2ccccc2-c2ccccc21 (centres undefined)	-6.1	-0.7	?	9.0	-11.8	.	.	.	.
COc1ccc(N2CCN(C(=O)C3CCN(S(=O)(=O)c4ccc5c(c4)oc(=O)n5C)CC3)CC2)cc1	11.0	-2.7	i	-1.7	10.4	.	.	.	.
Cc1ccccc1NC(=O)c1ccco1	2.1	-0.5	i	-0.4	3.2	.	.	.	.
CCc1ccc(N2CC(C(=O)Nc3ccc(F)cc3)CC2=O)cc1 (centres undefined)	3.4	2.1	i	-5.4	3.2	.	.	.	.
COc1cc(CN2CCCC(N3CCN(c4ccc(F)cc4)CC3)C2)ccc1F (centres undefined)	10.9	0.9	i	61.2*	30.3*	0.3	4.6	.	.	Exocytosis CP01=-14.3
N#C/C(=C\c1ccc[nH]1)C(=O)Nc1ccccc1Cl	3.6	11.8*	i	-4.1	10.6	.	.	0.0	13.6
CCOC(=O)c1c(NC(=S)Nc2ccc(F)cc2)sc2c1CCC2	8.6	11.2*	i	1.1	4.4	.	.	8.5*	4.2
O=C(CCN1CCOCC1)c1ccc2c(c1)OCCO2	-16.9	-0.6	i	84.8*	30.3*	6.8	23.5	.	.	Exocytosis CP01=-8.3
C=CCN(C(=O)CCc1ccccc1OC)c1nc(-c2ccc(S(C)(=O)=O)cc2)cs1	18.7	0.6	i	82.6*	31.1*	-0.4	-3.4	.	.	Exocytosis CP01=-11.6
O=C(CCl)NC(Cc1ccccc1)C(=O)OCC(=O)c1ccc(-c2ccccc2)cc1 (centres undefined)	3.4	14.4*	?	-3.6	10.0	.	.	2.0	6.1
COc1ccc(/C=N/NC(=O)c2ccc(COc3ccccc3Cl)o2)cc1	-0.9	9.9*	i	2.9	6.5	.	.	6.1	3.6
CC(NC(=O)CN(c1cccc(C(F)(F)F)c1)S(=O)(=O)c1ccc(Cl)c([N+](=O)[O-])c1)c1ccccc1 (centres undefined)	48.3*	6.2	?	0.2	31.2*	13.8*	41.9*	.	.	EBI2 antag conf=39.7;EBI2 ag=-0.8;bGal cs=-10.7
NC(=O)c1cccc2ccccc12	-4.3	-1.4	i	2.1	31.8*	2.0	-7.5	.	.
CCOc1ccccc1/C=N/NC(=O)CNC(=O)c1cccs1	-4.3	0.3	i	0.5	2.9	.	.	.	.
CCOC(=O)c1cnc(SCC(=O)Nc2ccc(N3CCOCC3)c(Cl)c2)nc1N	3.4	-1.7	i	-2.9	13.3	.	.	.	.
O=C(c1ccc(Br)cc1)C(CN1CCOCC1)c1ccccc1 (centres undefined)	-19.1	1.5	.	66.7*	41.0*	8.6	22.0	.	.	Exocytosis CP01=-10.2
Cc1ccc(NC(=O)C2CCN(S(=O)(=O)c3ccc4c(c3)OCCCO4)CC2)nc1	-8.4	-3.2	i	5.2	1.9	.	.	.	.
CC(=O)n1cc(N(C(=O)CCl)c2ccc(Cl)cc2)c2ccccc21	0.2	13.0*	i	22.3	42.1*	-16.6	51.9*	5.6	51.1*
C=CCn1c(COc2ccc(F)cc2)nnc1SCC(=O)NC1CCS(=O)(=O)C1 (centres undefined)	-4.6	3.3	i	1.2	-3.2	.	.	.	.
O=C(CN1C(=O)C(=O)N(C2CCCC2)C1=O)Nc1ccc(F)cc1F	2.3	0.0	i	1.8	4.6	.	.	.	.
O=C(/C=C/c1cccs1)N1CCC2(CC1)Oc1ccc(Cl)cc1C(=O)C21CC(c2cccnc2)=NO1 (centres undefined)	66.3*	-0.7	i	6.1	28.6*	-2.8	18.8	.	.	EBI2 antag conf=17.6;EBI2 ag=-1.2;bGal cs=-12.3
CCOC(=O)C1(Cc2ccccc2C)CCCN(C(=O)CCc2cccnc2)C1 (centres undefined)	19.3	-2.1	i	0.0	-6.0	.	.	.	.
COc1cc(C(F)(F)F)ccc1C(=O)NCCc1ccco1	-5.7	0.6	i	0.3	1.8	.	.	.	.
N#C/C(=C\c1cn(CCOc2ccccc2F)c2ccccc12)C(=O)NCc1cccs1	32.3	10.4*	i	-5.6	10.1	.	.	25.7*	7.8
CCc1c(C)nc2ncnn2c1N1CCN(S(=O)(=O)c2ccc(OC)cc2)CC1	6.0	-2.6	i	-0.2	1.3	.	.	.	.
COC(=O)c1ccc(N2CCN(C)CC2)c(NC(=O)c2sc3ccccc3c2Cl)c1	17.8	0.6	i	77.6*	30.8*	-1.6	-2.0	.	.	Exocytosis CP01=91.1*
